Converted amounts (≈) assume the structure as drawn.

One test deals with Mycobacterium tuberculosis. Description: Antitubercular activity against multidrug-resistant Mycobacterium tuberculosis H37Rv after 7 days by alamar blue assay. The conditions noted are these: 168 h. It counts as functional. Background: The colour change of resazurin is a common sign of viable cells or microbes.
One may read the MIC as the lowest concentration found to suppress growth. A higher MIC goes with weaker potency. `COc1nc([N+](=O)[O-])cn1CC(O)c1ccc(-c2ccccc2)cc1` (racemic) displayed an MIC of 0.5 µg/mL (≈ 1.47 µM).

The molecule `O=[N+]([O-])c1cn(CC(OCc2ccc(OC(F)(F)F)cc2)c2ccc(F)cc2F)cn1` (racemic) had an MIC above 256 µg/mL.

`O=[N+]([O-])c1cn(CC(OCc2ccc(F)cc2)c2ccc(Cl)cc2Cl)c(Br)n1` (racemic) came in with an MIC above 256 µg/mL.

`O=[N+]([O-])c1ccc(C(O)Cn2cc([N+](=O)[O-])nc2Br)cc1` (racemic) gave an MIC of 64 µg/mL (≈ 179 µM).

Take `O=[N+]([O-])c1cn(CC(OCc2cc(F)cc(F)c2)c2ccc(Cl)cc2Cl)cn1` (racemic): the MIC is above 256 µg/mL.

Molecule `COc1nc([N+](=O)[O-])cn1CC(OCc1ccc(OC(F)(F)F)cc1)c1ccc(F)cc1F` (racemic) had an MIC above 256 µg/mL.

Molecule `COc1nc([N+](=O)[O-])cn1CC(OCc1ccc(F)cc1)c1ccc(F)cc1F` (racemic) came in with an MIC above 32 µg/mL.

The molecule `COc1nc([N+](=O)[O-])cn1CC(O)c1ccc(F)cc1F` (racemic) displayed an MIC of 4 µg/mL (≈ 13.4 µM).

Regarding `COc1nc([N+](=O)[O-])cn1CC(O)c1ccc(F)cc1` (racemic), it took 16 µg/mL (≈ 56.9 µM) to inhibit growth (MIC). This MIC lies about 4-fold higher than the previous one.

`Cc1nc([N+](=O)[O-])cn1CC(OCc1ccc(Cl)cc1)c1ccc(Cl)cc1Cl` (racemic) had an MIC above 256 µg/mL.

`O=[N+]([O-])c1cn(CC(OCc2ccc(Cl)cc2)c2ccc(F)cc2F)cn1` (racemic) yielded a minimum inhibitory concentration (MIC) above 256 µg/mL.

In the case of `O=[N+]([O-])c1cn(CC(OCc2ccccc2F)c2ccc(Cl)cc2Cl)c(Br)n1` (racemic), the MIC is above 256 µg/mL.

As for `COc1nc([N+](=O)[O-])cn1CC(O)c1ccc([N+](=O)[O-])cc1` (racemic), inhibition of growth (MIC) required 16 µg/mL (≈ 51.9 µM).

In the case of `CSc1nc([N+](=O)[O-])cn1CC(O)c1ccc(Cl)cc1Cl` (racemic), inhibition of growth (MIC) required 16 µg/mL (≈ 45.9 µM).

`O=[N+]([O-])c1cn(CC(OCc2cc(F)cc(F)c2)c2ccc(Cl)cc2Cl)c(Br)n1` (racemic) had an MIC above 256 µg/mL.

With `O=[N+]([O-])c1cn(CC(OCc2ccc(OC(F)(F)F)cc2)c2ccc(Cl)cc2Cl)cn1` (racemic), the MIC is above 256 µg/mL.

`COc1nc([N+](=O)[O-])cn1CC(O)c1ccccc1` (racemic): it took 8 µg/mL (≈ 30.4 µM) to inhibit growth (MIC).

`COc1nc([N+](=O)[O-])cn1CC(OCc1cc(F)cc(F)c1)c1ccc(Cl)cc1Cl` (racemic): the MIC was above 256 µg/mL.

Consider `COc1nc([N+](=O)[O-])cn1CC(OCc1ccc(F)cc1)c1ccc(Cl)cc1Cl` (racemic), for which the MIC is above 256 µg/mL.

Consider `O=[N+]([O-])c1cn(CC(OCc2ccc(Cl)cc2)c2ccc(Cl)cc2Cl)c(Br)n1` (racemic), for which the MIC is above 256 µg/mL.

`COc1nc([N+](=O)[O-])cn1CC(OCc1ccc(Cl)cc1)c1ccc(Cl)cc1Cl` (racemic) showed an MIC above 256 µg/mL.

`O=[N+]([O-])c1cn2c(n1)OC[C@@H](OCc1ccc(OC(F)(F)F)cc1)C2` [PRETOMANID] displayed an MIC of 0.13 µg/mL (≈ 0.362 µM).

The molecule `O=[N+]([O-])c1cn(CC(O)c2ccc(F)cc2)c(Br)n1` (racemic) displayed an MIC of 128 µg/mL (≈ 388 µM).

Consider `O=[N+]([O-])c1cn(CC(O)c2ccc(-c3ccccc3)cc2)c(Br)n1` (racemic), for which the MIC was above 256 µg/mL.

For `Cc1nc([N+](=O)[O-])cn1CC(O)c1ccc(Cl)cc1Cl` (racemic), the minimum inhibitory concentration (MIC) was above 256 µg/mL.

As to `O=[N+]([O-])c1cn(CC(O)c2ccc(F)cc2F)c(Br)n1` (racemic), the MIC stood at 64 µg/mL (≈ 184 µM).

`O=[N+]([O-])c1cn(CC(OCc2ccc(Cl)cc2)c2ccc(Cl)cc2Cl)cn1` (racemic) showed a minimal inhibitory concentration (MIC) above 256 µg/mL.

`O=[N+]([O-])c1cn(CC(O)c2ccc(Cl)cc2)c(Br)n1` (racemic) showed an MIC of 64 µg/mL (≈ 185 µM).

In turn, `COc1nc([N+](=O)[O-])cn1CC(OCc1ccc(Cl)cc1)c1ccc(F)cc1F` (racemic) returned an MIC above 16 µg/mL.

`O=[N+]([O-])c1cn(CC(OCc2ccc(Cl)cc2)c2ccc(F)cc2F)c(Br)n1` (racemic) registered an MIC above 256 µg/mL.

In the case of `O=[N+]([O-])c1cn(CC(OCc2ccc(F)cc2)c2ccc(Cl)cc2Cl)cn1` (racemic), the minimal inhibitory concentration (MIC) is above 256 µg/mL.

`O=[N+]([O-])c1cn(CC(OCc2cc(F)ccc2F)c2ccc(Cl)cc2Cl)cn1` (racemic) registered a minimal inhibitory concentration (MIC) above 256 µg/mL.

Take `COc1nc([N+](=O)[O-])cn1CC(O)c1ccc(Cl)cc1Cl` (racemic): the MIC was determined as 0.5 µg/mL (≈ 1.51 µM).

In turn, `O=[N+]([O-])c1cn(CC(OCc2cc(F)cc(F)c2)c2ccc(F)cc2F)cn1` (racemic) yielded an MIC above 256 µg/mL.

`O=[N+]([O-])c1cn(CC(OCc2ccc(F)cc2F)c2ccc(Cl)cc2Cl)cn1` (racemic) gave an MIC above 256 µg/mL.

Take `COc1nc([N+](=O)[O-])cn1CC(O)c1ccc(Cl)cc1` (racemic): the MIC was found to be 16 µg/mL (≈ 53.7 µM).

Consider `Clc1ccc(COC(Cn2ccnc2)c2ccc(Cl)cc2Cl)cc1` (stereo not given) [ECONAZOLE], for which the lowest concentration to inhibit growth (MIC) was 16 µg/mL (≈ 41.9 µM).

In turn, `CSc1nc([N+](=O)[O-])cn1CC(OCc1ccc(Cl)cc1)c1ccc(Cl)cc1Cl` (racemic) registered an MIC above 256 µg/mL.

Molecule `COc1nc([N+](=O)[O-])cn1CC(OCc1ccc(OC(F)(F)F)cc1)c1ccc(Cl)cc1Cl` (racemic) came in with an MIC above 256 µg/mL.

In turn, `CSc1nc([N+](=O)[O-])cn1CC(OCc1ccc(Cl)cc1)c1ccc(F)cc1F` (racemic) showed an MIC above 256 µg/mL.

The molecule `O=[N+]([O-])c1cn(CC(OCc2ccccc2F)c2ccc(Cl)cc2Cl)cn1` (racemic) had an MIC above 256 µg/mL.

`O=[N+]([O-])c1cn(CC(O)c2ccc(Cl)cc2Cl)c(Br)n1` (racemic) yielded an MIC of 2 µg/mL (≈ 5.25 µM).

Regarding `O=[N+]([O-])c1cn(CC(OCc2ccc(F)cc2)c2ccc(F)cc2F)cn1` (racemic), the MIC was above 256 µg/mL.

Regarding `O=[N+]([O-])c1cn(CC(O)c2ccc(F)cc2F)cn1` (racemic), 256 µg/mL (≈ 951 µM) was the least that counted as inhibitory (MIC).

The molecule `Cc1ccc(C(O)Cn2cc([N+](=O)[O-])nc2Br)c(C)c1` (racemic) gave an MIC of 128 µg/mL (≈ 376 µM).

For `CSc1nc([N+](=O)[O-])cn1CC(OCc1ccc(F)cc1)c1ccc(Cl)cc1Cl` (racemic), the MIC was above 256 µg/mL.

Regarding `CSc1nc([N+](=O)[O-])cn1CC(OCc1cc(F)cc(F)c1)c1ccc(Cl)cc1Cl` (racemic), the minimal inhibitory concentration (MIC) was above 256 µg/mL.

As for `O=[N+]([O-])c1cn(CC(O)c2ccccc2)c(Br)n1` (racemic), the minimal inhibitory concentration (MIC) was 32 µg/mL (≈ 103 µM).

In turn, `O=[N+]([O-])c1cn(CC(O)c2ccc(Cl)cc2Cl)cn1` (racemic) showed an MIC of 32 µg/mL (≈ 106 µM).

Molecule `COc1nc([N+](=O)[O-])cn1CC(O)c1ccc(C)cc1C` (racemic) registered an MIC of 16 µg/mL (≈ 54.9 µM).

Another test has as its system Mycobacterium tuberculosis. The test can be described thus: Antitubercular activity against multidrug-resistant Mycobacterium tuberculosis H37Rv under anaerobic condition after 7 days by GFP reporter gene assay. It counts as functional. The conditions noted are these: 168 h. Summed up:
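GFP-expressing Mtb H37Rv, made non-replicating by the Wayne hypoxia model, was added to 2-fold DMSO serial compound dilutions inside an anaerobic chamber. Plates were held at 37 °C for 7 days under anaerobiosis, then diluted 10-fold into fresh medium and outgrown for 2 days. Fluorescence was read at ex 485/em 520 nm. MIC was the lowest concentration giving 80% fluorescence inhibition versus bacteria-only wells.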
`COc1nc([N+](=O)[O-])cn1CC(O)c1ccc(-c2ccccc2)cc1` (racemic) yielded an MIC of 1 µg/mL (≈ 2.95 µM).

`COc1nc([N+](=O)[O-])cn1CC(O)c1ccc(F)cc1F` (racemic) yielded an MIC of 4 µg/mL (≈ 13.4 µM).

With `O=[N+]([O-])c1cn2c(n1)OC[C@@H](OCc1ccc(OC(F)(F)F)cc1)C2` [PRETOMANID], the MIC stood at 2 µg/mL (≈ 5.57 µM).

Regarding `COc1nc([N+](=O)[O-])cn1CC(O)c1ccc(Cl)cc1Cl` (racemic), the minimum inhibitory concentration (MIC) was 4 µg/mL (≈ 12 µM).

In the case of `O=[N+]([O-])c1cn(CC(O)c2ccc(Cl)cc2Cl)c(Br)n1` (racemic), the minimum inhibitory concentration (MIC) stood at 8 µg/mL (≈ 21 µM).

The record behind these values is ChEMBL document CHEMBL1681637, “Synthesis and antitubercular activity of monocyclic nitroimidazoles: insights from econazole” (Bioorg Med Chem Lett, 2011).
